Reference: ChEMBL document CHEMBL4477204, “Tetrahydroisoquinoline-Derived Urea and 2,5-Diketopiperazine Derivatives as Selective Antagonists of the Transient Receptor Potential Melastatin 8 (TRPM8) Channel Receptor and Antiprostate Cancer Agents” (J Med Chem, 2016)
Activity calls are given as the source filed them. No cut-off for these calls is given here.

How the values were obtained:
[1] = target: T1, Transient receptor potential cation channel subfamily M member 8 (Rattus norvegicus, UniProt Q8R455); assay: Antagonist activity at recombinant rat TRPM8 expressed in HEK293 cells assessed as inhibition of icilin-induced intracellular calcium accumulation preincubated for 5 mins followed by icilin addition by Fluo-4-AM probe-based spectrofluorimetric assay; assay type: cell-based
Summary of the method: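 HEK-293 cells stably expressing the listed TRP channel (human TRPV1; rat TRPM8, TRPA1, TRPV2, TRPV3 or TRPV4) were Fluo-4-AM loaded (4 µM, 1 h, 25 °C) and suspended in Tyrode's buffer pH 7.4. Compound was added 5 min before agonist: icilin 0.25 µM (TRPM8), capsaicin 0.1 µM (TRPV1), AITC 100 µM (TRPA1), LPC 3 µM (TRPV2), thymol 100 µM (TRPV3), 4α-PDD 1 µM (TRPV4). Agonist alone was taken as 100%. IC50 from sigmoidal fit, at least triplicate.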

[2] = target: T1, Transient receptor potential cation channel subfamily M member 8; assay: Agonist activity at recombinant rat TRPM8 expressed in HEK293 cells assessed as increase in intracellular calcium accumulation by Fluo-4-AM probe-based spectrofluorimetric assay; assay type: cell-based
Summary of the method: (§1)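 HEK-293 cells stably expressing rat TRPM8 were loaded with Fluo-4-AM (4 µM, 0.02% Pluronic F-127) for 1 h at 25 °C in serum-free EMEM. They were then washed and suspended in Tyrode's buffer pH 7.4 in a stirred cuvette. [Ca2+]i fluorescence (ex 488/em 516 nm) was read before and after compound addition. Wild-type HEK-293 response was subtracted. Efficacy is expressed versus 4 µM ionomycin; EC50 comes from a sigmoidal fit.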

[3] = target: Transient receptor potential cation channel subfamily M member 8 (Rattus norvegicus) (UniProt Q8R455); assay: Agonist activity at recombinant rat TRPM8 expressed in HEK293 cells assessed as increase in intracellular calcium accumulation by Fluo-4-AM probe-based spectrofluorimetric assay relative to ionomycin; assay type: cell-based; summary of the method: as §1
[4] = target: Transient receptor potential cation channel subfamily M member 8 (Rattus norvegicus) (UniProt Q8R455); assay: Agonist activity at recombinant rat TRPM8 expressed in HEK293 cells assessed as increase in intracellular calcium accumulation up to 10 uM by Fluo-4-AM probe-based spectrofluorimetric assay; assay type: cell-based; summary of the method: as §1
in vitro = details: C57BL/6, mouse, liver microsomes

T1 sequence (Q8R455 whole entry): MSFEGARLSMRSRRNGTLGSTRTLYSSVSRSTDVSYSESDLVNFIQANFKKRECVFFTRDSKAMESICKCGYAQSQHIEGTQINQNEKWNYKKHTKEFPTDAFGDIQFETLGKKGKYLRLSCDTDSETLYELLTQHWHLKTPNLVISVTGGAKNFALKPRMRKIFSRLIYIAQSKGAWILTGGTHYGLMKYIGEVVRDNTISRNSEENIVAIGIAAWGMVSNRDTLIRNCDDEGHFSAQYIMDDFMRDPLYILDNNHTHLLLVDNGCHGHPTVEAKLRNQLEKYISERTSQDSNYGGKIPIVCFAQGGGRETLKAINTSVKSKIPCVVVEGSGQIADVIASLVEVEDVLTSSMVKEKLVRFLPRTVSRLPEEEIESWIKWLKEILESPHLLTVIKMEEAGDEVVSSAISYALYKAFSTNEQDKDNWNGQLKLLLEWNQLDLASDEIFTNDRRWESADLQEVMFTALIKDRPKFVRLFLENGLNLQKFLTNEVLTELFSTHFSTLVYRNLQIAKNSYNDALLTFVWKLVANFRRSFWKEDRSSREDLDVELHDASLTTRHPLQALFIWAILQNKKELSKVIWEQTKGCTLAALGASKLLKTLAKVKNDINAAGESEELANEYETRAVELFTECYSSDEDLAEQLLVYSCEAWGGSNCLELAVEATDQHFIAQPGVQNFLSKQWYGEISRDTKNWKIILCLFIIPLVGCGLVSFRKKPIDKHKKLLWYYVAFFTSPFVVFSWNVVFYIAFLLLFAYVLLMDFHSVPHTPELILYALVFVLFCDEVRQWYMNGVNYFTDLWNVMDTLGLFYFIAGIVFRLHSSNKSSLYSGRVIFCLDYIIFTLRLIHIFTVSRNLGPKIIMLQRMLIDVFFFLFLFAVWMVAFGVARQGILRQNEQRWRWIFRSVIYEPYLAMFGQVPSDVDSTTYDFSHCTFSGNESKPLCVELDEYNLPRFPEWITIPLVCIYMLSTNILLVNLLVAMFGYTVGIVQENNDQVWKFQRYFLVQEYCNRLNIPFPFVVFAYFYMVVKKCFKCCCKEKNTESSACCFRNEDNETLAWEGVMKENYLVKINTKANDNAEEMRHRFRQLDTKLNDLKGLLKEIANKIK
Chain of Transient receptor potential cation channel subfamily M member 8 (Rattus norvegicus) (Q8R455 whole entry, looked up): as the sequence (Q8R455 whole entry) above

| SMILES | IC50 [1] [µM] | EC50 ([2]; hek293) | EC50 ([2]; read-out: EC50) [µM] | Activity [3] [%] | Activity [4] | CLint scaled at 1 h, 3 µM (in vitro) [mL/min/kg] |
| --- | --- | --- | --- | --- | --- | --- |
| COc1ccc(CCNC(=O)N2CCc3cc(OC)c(OC)cc3C2c2cccc([N+](=O)[O-])c2)cc1OC (configuration not stated) | > 50 | Not Active |  |  |  |  |
| COc1ccc(CCNC(=O)N2CCc3cc(OC)c(OC)cc3C2c2ccc(Cl)cc2)cc1OC (configuration not stated) | 31.7 | Not Active |  |  |  |  |
| COc1cc2c(cc1OC)C(c1cccc(-c3cccc([N+](=O)[O-])c3)n1)=NCC2 | 22.9 | Not Active |  |  |  |  |
| CCC1c2cc(OC)c(OC)cc2CCN1C(=O)NCCc1ccc(OC)c(OC)c1 (configuration not stated) | > 50 | Not Active |  |  |  |  |
| COc1ccc(/C=C2\NC(=O)[C@@H]3Cc4cc(OC)c(OC)cc4[C@@H](c4cccc([N+](=O)[O-])c4)N3C2=O)cc1OC | 35.2 | Not Active |  |  |  |  |
| COc1ccc(/C=C2\NC(=O)[C@@H]3Cc4cc(OC)c(OC)cc4[C@@H](c4ccc(Br)cc4)N3C2=O)cc1OC | 42.4 | Not Active |  |  |  |  |
| CCC1c2cc(OC)c(OC)cc2CCN1C(=O)NCCc1cc(OC)c(OC)cc1C(CC)S(=O)(=O)c1ccc(C)cc1 (configuration not stated) | > 50 |  | 26.1 | 15.3 | inactive |  |
| COc1cc2c(cc1OC)[C@@H](c1ccc(C(F)(F)F)cc1)N(C(=O)N1CCc3cc(OC)c(OC)cc3[C@@H]1c1ccc(C(F)(F)F)cc1)CC2 | 10.6 | Not Active |  |  |  |  |
| COc1ccc(CCNC(=O)N2CCc3cc(OC)c(OC)cc3C2c2ccccc2)cc1OC (configuration not stated) | 1.2 | Not Active |  |  |  | 39.6 |
| COc1cc2c(cc1OC)[C@@H](c1ccc(F)cc1)N(C(=O)N1CCc3cc(OC)c(OC)cc3[C@@H]1c1ccc(F)cc1)CC2 | > 50 | Not Active |  |  |  |  |
| COc1ccc(/C=C2\NC(=O)[C@@H]3Cc4cc(OC)c(OC)cc4[C@@H](c4ccccc4Cl)N3C2=O)cc1OC | 39.3 | Not Active |  |  |  |  |
| COc1ccc(CCNC(=O)NCCc2ccc(OC)c(OC)c2)cc1OC | > 50 | Not Active |  |  |  |  |
| CCCC1c2cc(OC)c(OC)cc2CCN1C(=O)NCCc1ccc(OC)c(OC)c1 (configuration not stated) | > 50 | Not Active |  |  |  |  |
| COc1ccc(/C=C2\NC(=O)[C@@H]3Cc4cc(OC)c(OC)cc4[C@@H](c4ccccc4)N3C2=O)cc1OC | 12.8 |  | 15.9 | 14.7 | inactive |  |
| COc1ccc(CCNC(=O)N2CCc3cc(OC)c(OC)cc3C2c2ccc(Br)cc2)cc1OC (configuration not stated) | 48.2 | Not Active |  |  |  |  |
| COc1cc2c(cc1OC)[C@@H](c1ccc(Oc3ccc([N+](=O)[O-])cc3)cc1)N(C(=O)N1CCc3cc(OC)c(OC)cc3[C@@H]1c1ccc(Oc3ccc([N+](=O)[O-])cc3)cc1)CC2 | > 50 | Not Active |  |  |  |  |
| COc1cc2c(cc1OC)C(c1ccc(C(F)(F)F)cc1)N(C(C)=O)CC2 (configuration not stated) | > 50 | Not Active |  |  |  |  |
| COc1cc2c(cc1OC)[C@H](c1ccc3ccccc3c1)N(C(=O)N1CCc3cc(OC)c(OC)cc3[C@@H]1c1ccc3ccccc3c1)CC2 (racemic) | > 50 | Not Active |  |  |  |  |

| SMILES | IC50 [1] [µM] | EC50 ([2]; hek293) | EC50 ([2]; read-out: EC50) [µM] | Activity [3] [%] | Activity [4] | CLint scaled at 1 h, 3 µM (in vitro) [mL/min/kg] |
| --- | --- | --- | --- | --- | --- | --- |
| COc1cc2c(cc1OC)C(c1ccc([N+](=O)[O-])cc1[N+](=O)[O-])NCC2 (racemic) | > 50 | Not Active |  |  |  |  |
| COc1cc2c(cc1OC)[C@H](c1ccc([N+](=O)[O-])cc1[N+](=O)[O-])N(C(=O)N1CCc3cc(OC)c(OC)cc3[C@@H]1c1ccc([N+](=O)[O-])cc1[N+](=O)[O-])CC2 (racemic) | > 50 | Not Active |  |  |  |  |
| CCC[C@H]1c2cc(OC)c(OC)cc2CCN1C(=O)N1CCc2cc(OC)c(OC)cc2[C@@H]1CCC (racemic) | 8.5 | Not Active |  |  |  |  |
| COc1cc2c(cc1OC)C(c1cccc(-c3cccc([N+](=O)[O-])c3)n1)NCC2 (racemic) | > 50 | Not Active |  |  |  |  |
| COc1cc2c(cc1OC)[C@H](c1ccc(Oc3ccc([N+](=O)[O-])cc3)cc1)N(C(=O)N1CCc3cc(OC)c(OC)cc3[C@@H]1c1ccc(Oc3ccc([N+](=O)[O-])cc3)cc1)CC2 (racemic) | > 50 | Not Active |  |  |  |  |
| COc1cc2c(cc1OC)[C@H](c1ccc(C(F)(F)F)cc1)N(C(=O)N1CCc3cc(OC)c(OC)cc3[C@@H]1c1ccc(C(F)(F)F)cc1)CC2 (racemic) | 0.18 | Not Active |  |  |  | 10.1 |
| COc1ccc(OC)c(C[C@@H]2NC(=O)[C@@H]3Cc4c(OC)ccc(OC)c4[C@@H](/C=C/c4ccccc4)N3C2=O)c1 (racemic) | 30.6 | Not Active |  |  |  |  |
| COc1cc2c(cc1OC)[C@H](c1ccc(Br)cc1)N(C(=O)N1CCc3cc(OC)c(OC)cc3[C@@H]1c1ccc(Br)cc1)CC2 (racemic) | 2.2 | Not Active |  |  |  | 19.1 |
| COc1cc2c(cc1OC)[C@H](c1ccccc1Cl)N(C(=O)N1CCc3cc(OC)c(OC)cc3[C@@H]1c1ccccc1Cl)CC2 (racemic) | 19.8 | Not Active |  |  |  | 52.9 |
| COc1ccc(CCNC(=O)N2CCc3cc(OC)c(OC)cc3C2c2ccccc2Cl)cc1OC (racemic) | 46.1 | Not Active |  |  |  |  |
| COc1cc2c(cc1OC)[C@H](c1cccc(-c3cccc([N+](=O)[O-])c3)n1)N(C(=O)N1CCc3cc(OC)c(OC)cc3[C@@H]1c1cccc(-c3cccc([N+](=O)[O-])c3)n1)CC2 (racemic) | 43.7 | Not Active |  |  |  |  |
| COc1cc2c(cc1OC)[C@H](c1cccc([N+](=O)[O-])c1)N(C(=O)N1CCc3cc(OC)c(OC)cc3[C@@H]1c1cccc([N+](=O)[O-])c1)CC2 (racemic) | 44.4 | Not Active |  |  |  |  |
| COc1cc2c(cc1OC)[C@H](c1ccc([N+](=O)[O-])cc1)N(C(=O)N1CCc3cc(OC)c(OC)cc3[C@@H]1c1ccc([N+](=O)[O-])cc1)CC2 (racemic) | > 50 |  | 14.2 | 22.7 | inactive |  |
| COc1cc(C[C@@H]2NC(=O)[C@@H]3Cc4c(OC)c(C)c(OC)c(OC)c4[C@H](/C=C/c4ccccc4)N3C2=O)c(OC)c(C)c1OC (racemic) | 3.2 |  | 20.8 | 26.6 | inactive |  |
| COc1cc(C[C@@H]2NC(=O)[C@H](Cc3cc(OC)c(OC)c(C)c3OC)NC2=O)c(OC)c(C)c1OC (racemic) | > 50 | Not Active |  |  |  |  |
| COc1c(C)c(OC)c(OC)c2c1C[C@H]1C(=O)N3[C@@H](Cc4c(OC)c(C)c(OC)c(OC)c4[C@@H]3/C=C/c3ccccc3)C(=O)N1[C@H]2/C=C/c1ccccc1 (racemic) | 8.8 | Not Active |  |  |  |  |
| COc1cc2c(cc1OC)C(c1ccc(Cl)cc1)NCC2 (racemic) | > 50 | Not Active |  |  |  |  |
